Published values collected from several papers.
Each line is one published result; the experiments were not run side by side.
Action: inhibitor
CHEK2: Serine/threonine-protein kinase Chk2 (CHEK2, Homo sapiens, UniProt O96017)

`CNC(=O)c1cc(Oc2ccc(NC(=O)Nc3ccc(Cl)c(C(F)(F)F)c3)cc2)ccn1` gave an inhibition of -5% (CHEK2; enzyme activity; 0.3 µM).
For `CSc1nc(C)c(-c2ccnc(Nc3ccc(N4CCOCC4)cc3)c2)[nH]1`, the inhibition was -5.4% (CHEK2; enzyme activity; 10 µM).
`Cc1ncc([N+](=O)[O-])n1C(=NO)c1ccccc1C(F)(F)F` gave an inhibition of 17.1% (CHEK2; enzyme activity; 10 µM).
`CNc1cc(Oc2cc(C(=O)Nc3cc(N4CCN(C)CC4)cc(C(F)(F)F)c3)ccc2C)ncn1` gave an inhibition of -100% (CHEK2; target engagement in cells, chemoproteomics; Huh-7; 1 µM).
`COc1cc2ncnc(Nc3ccc(Oc4ccccc4)cc3C)c2cc1OC` gave an inhibition of 83% (CHEK2; enzyme activity; 1 µM).
For `Cc1ccc(Nc2nccc(N(C)c3ccc4c(C)n(C)nc4c3)n2)cc1S(N)(=O)=O`, the inhibition was 30% (Serine/threonine-protein kinase Chk2 (CHEK2, Homo sapiens, UniProt O96017, I157T); enzyme activity; 10 µM).
`CCOc1cc(-c2nncn2C)ccc1Nc1ncc2cc(C)nc(NCC(C)(C)C)c2n1` gave an inhibition of under 15% (CHEK2; enzyme activity, FRET; 1 µM).
`CCN1CCN(Cc2ccc(NC(=O)c3ccc(C)c(Oc4ccnc5[nH]ccc45)c3)cc2C(F)(F)F)CC1` gave an inhibition of -16.3% (CHEK2; target engagement in cells, chemoproteomics; A-375; 0.5 µM).
`CN1CC(Oc2cnc(C#N)cc2-c2ccn3nc(NC(=O)C4CC4)cc3c2)C1` gave an inhibition of 0% (CHEK2; enzyme activity; 1 µM).
With `CCCS(=O)(=O)Nc1ccc(F)c(C(=O)c2c[nH]c3ncc(-c4ccc(Cl)cc4)cc23)c1F` the inhibition was under 10% (CHEK2; enzyme activity; 1 µM).
The inhibition of `COc1cc2ncnc(Nc3ccc(Oc4ccccc4)c(C)c3C)c2cc1OC` is reported as 36% (CHEK2; enzyme activity; 1 µM).
`CN(C)C1CCN(CC#Cc2nn(C3CCCC3)c3nc(NCc4ccccc4)ncc23)C1` (centres unmarked) has an inhibition of 17% (CHEK2; enzyme activity, FRET; 10 µM).
The inhibition of `CNc1cccc2cc(C(=O)Nc3ccc(C(=O)O)cc3)c(=O)[nH]c12` is reported as 15% (CHEK2; enzyme activity; 10 µM).
The inhibition of `CN(c1ncccc1CNc1nc(Nc2ccc3c(c2)CC(=O)N3)ncc1C(F)(F)F)S(C)(=O)=O` is reported as 33.1% (CHEK2; enzyme activity; 1 µM).
